According to publication PMC10072318 (Bioorganic & medicinal chemistry letters, 2023):
“Also recorded” adds a separate entry of the source.

System: S. mansoni schistosomula (post-infective larvae)
Test: not given
Settings: cited from earlier work

SMILES | Killing of S. mansoni schistosomula in vitro
O=C(Nc1ccc(C(F)(F)F)c(C(F)(F)F)c1)c1cc(Cl)ccc1O [compound 1] | kill S. mansoni adults[6] and schistosomula

System: adult S. mansoni
Test: Adult S. mansoni severity score assay
Format: cell-based, Schistosoma mansoni
Settings: not given
How it was run: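 Adult worms were exposed to the test compound at 5 μM. Responses were scored visually at 1, 5, 24 and 48 h using a constrained nomenclature of descriptors for the worm's responses to chemical insult. Each descriptor carries a value, and these values are summed into a severity score ranging from 0 (no activity) to 4 (maximum activity).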

SMILES | Time by which adult worm integrity was severely compromised [h]
O=C(Nc1ccc(Cl)c(Cl)c1)c1ccc(C(F)(F)F)cc1 [compound 9] | ≤ 1
O=C(Nc1cccc(C(F)(F)F)c1)c1ccc(C(F)(F)F)cc1 [compound 11] | ≤ 1

Same assay, conditions: 5 μM, SAR discussion

SMILES | Antischistosomal activity in words
O=C(Nc1ccccc1)c1ccc(C(F)(F)F)cc1 [compound 6] | inactive
Cc1ccc(NC(=O)c2ccc(C(F)(F)F)cc2)cc1C [compound 7] | retains substantial potency
COc1ccc(NC(=O)c2ccc(C(F)(F)F)cc2)cc1OC [compound 8] | inactive; also recorded: eliminated activity
O=C(Nc1ccc(F)c(F)c1)c1ccc(F)cc1 [compound 13] | activity was essentially compromised
Cc1ccc(NC(=O)c2ccccc2)cc1C [compound 14] | abolished activity
O=C(Nc1cccc(C(F)(F)F)c1)c1ccccc1 [compound 15] | abolished activity
O=C(Nc1cccc(C(F)(F)F)c1)c1ccc(F)cc1 [compound 16] | activity was essentially abolished
N#Cc1ccc(C(=O)Nc2cccc(C(F)(F)F)c2)cc1 [compound 18] | abolished activity
O=C(Nc1ccccc1)c1ccc(F)cc1 [compound 23] | inactive
O=C(Nc1ccc(Cl)c(Cl)c1)c1ccccc1 [compound 25] | some activity was retained
O=C(Nc1ccc(Cl)nn1)c1cccc(F)c1 [compound 31, N-(6-chloropyridazin-3-yl)-3-fluorobenzamide] | inactive

System: S. mansoni adults
Test: not given
Settings: cited from earlier work

SMILES | Killing of S. mansoni adults in vitro
O=C(Nc1ccc(C(F)(F)F)c(C(F)(F)F)c1)c1cc(Cl)ccc1O [compound 1] | kill S. mansoni adults
